Reference: ChEMBL document CHEMBL4004822, “Thienopyrimidinone Based Sirtuin-2 (SIRT2)-Selective Inhibitors Bind in the Ligand Induced Selectivity Pocket” (J Med Chem, 2017)

biological target: T1, NAD-dependent protein deacetylase sirtuin-2 (Homo sapiens) (UniProt Q8IXJ6); test: Inhibition of recombinant human C-terminal His-tagged SIRT2 (50 to 389 end residues) expressed in Escherichia coli at 10 uM using p53 derived (379 to 382 residues) fluorogenic peptide substrate RHKK(Ac)-AMC preincubated for 10 mins followed by substrate addition in presence of NAD+ by fluorescence assay relative to control
T1 sequence (whole entry): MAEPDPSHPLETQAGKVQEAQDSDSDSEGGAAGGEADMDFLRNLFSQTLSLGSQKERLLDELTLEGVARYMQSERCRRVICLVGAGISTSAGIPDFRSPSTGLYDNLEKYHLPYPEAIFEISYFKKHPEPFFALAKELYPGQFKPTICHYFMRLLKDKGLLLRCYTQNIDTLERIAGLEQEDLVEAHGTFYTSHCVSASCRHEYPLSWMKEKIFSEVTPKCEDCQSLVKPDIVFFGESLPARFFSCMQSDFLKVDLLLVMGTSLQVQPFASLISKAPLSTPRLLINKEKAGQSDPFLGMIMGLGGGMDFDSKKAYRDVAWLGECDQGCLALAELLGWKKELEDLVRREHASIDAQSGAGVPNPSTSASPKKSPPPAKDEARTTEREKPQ
Procedure, shortened: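 Two-step fluorogenic assay with p53 379–382 RHKK(Ac)-AMC. Compound (from 10 mM DMSO stock) preincubated ~10 min with human SIRT before substrate addition. Developer then releases fluorophore, read at ex 360/em 460 nm.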

| Structure (SMILES) | inhibition [%] |
| --- | --- |
| COc1ccc2ccccc2c1Cn1cnc2sc3c(c2c1=O)CCC(NCc1cncnc1)C3 (stereo not given) | 33 |
| COc1ccc2ccccc2c1Cn1cnc2sc(CCNCC3CCOC3)c(C)c2c1=O (stereo not given) | 65 |
| COc1ccc2ccccc2c1Cn1cnc2sc(CCN(C)C)c(C)c2c1=O | 30 |
| COc1ccc(Cn2cnc3sc4c(c3c2=O)CCC(NCC2CCOC2)C4)c2ccccc12 (stereo not given) | 70 |
| O=c1c2c3c(sc2ncn1Cc1ccc2ccccc2c1)CC(NCc1ccc(Cl)cc1)CC3 (stereo not given) | 49 |
| O=c1c2c3c(sc2ncn1Cc1cccc2ccccc12)CC(NCc1ccccc1)CC3 (stereo not given) | 66 |
| O=c1c2c3c(sc2ncn1Cc1cccc2ccccc12)CC(NCCC1CCCCC1)CC3 (stereo not given) | 65 |
| O=c1c2c3c(sc2ncn1Cc1ccc2ccccc2c1)CC(NCC1CCOC1)CC3 (stereo not given) | 58 |
| O=c1c2c3c(sc2ncn1Cc1ccc2ccccc2c1)CC(NCc1cccc(Cl)c1)CC3 (stereo not given) | 49 |
| O=c1c2c3c(sc2ncn1Cc1ccc2ccccc2c1)CC(NC1CCCC1)CC3 (stereo not given) | 63 |
| COc1ccc(Cn2cnc3sc4c(c3c2=O)CCC(Nc2ccc(F)cc2)C4)c2ccccc12 (stereo not given) | 56 |
| O=c1c2c3c(sc2ncn1Cc1cccc2ccccc12)CC(Nc1ccc(F)cc1)CC3 (stereo not given) | 50 |
| O=c1c2c3c(sc2ncn1Cc1ccc2ccccc2c1)CC(NCCC1CCCCC1)CC3 (stereo not given) | 59 |
| COc1ccc(NC2CCc3c(sc4ncn(Cc5cccc(-c6ccccc6)c5)c(=O)c34)C2)cc1 (stereo not given) | 31 |
| O=c1c2c3c(sc2ncn1Cc1cccc2ccccc12)CC(NCC1CCOC1)CC3 (stereo not given) | 72 |
| COc1ccccc1CCNC1CCc2c(sc3ncn(Cc4cccc5cccnc45)c(=O)c23)C1 (stereo not given) | 63 |
| O=c1c2c3c(sc2ncn1Cc1ccccc1)CC(NCc1ccco1)CC3 (stereo not given) | 33 |
| COc1ccc(Cn2cnc3sc4c(c3c2=O)CCC(NCc2ccccc2F)C4)c2ccccc12 (stereo not given) | 71 |
| COCCNC1CCc2c(sc3ncn(Cc4cccc5ccccc45)c(=O)c23)C1 (stereo not given) | 35 |
| COc1ccc(Cn2cnc3sc4c(c3c2=O)CCC(NCc2cccc(Cl)c2)C4)c2ccccc12 (stereo not given) | 6.5 |
| COc1ccc2ccccc2c1Cn1cnc2sc3c(c2c1=O)CCC(NCCN1CCOCC1)C3 (stereo not given) | 70 |
| O=c1c2c3c(sc2ncn1Cc1cccc(-c2ccccc2)c1)CC(Nc1ccc2c(c1)OCO2)CC3 (stereo not given) | 33 |
| O=c1c2c3c(sc2ncn1Cc1ccccc1)CC(NC1CCc2ccccc21)CC3 (stereo not given) | 59 |

| Structure (SMILES) | inhibition [%] |
| --- | --- |
| O=c1c2c3c(sc2ncn1Cc1ccc2ccccc2c1)CC(NCc1ccccc1F)CC3 (stereo not given) | 51 |
| COc1ccccc1Cn1cnc2sc3c(c2c1=O)CCC(NCc1ccccn1)C3 (stereo not given) | 35 |
| CC(=O)NCCNC1CCc2c(sc3ncn(Cc4cccc(-c5ccccc5)c4)c(=O)c23)C1 (stereo not given) | 65 |
| COc1cccc(Cn2cnc3sc4c(c3c2=O)CCC(NCc2ccccc2Cl)C4)c1 (stereo not given) | 68 |
| O=c1c2c3c(sc2ncn1Cc1ccccc1)CC(NCc1cncnc1)CC3 (stereo not given) | 18 |
| O=c1c2c3c(sc2ncn1Cc1cccc2ccccc12)CC(NC1CCCC1)CC3 (stereo not given) | 61 |
| O=c1c2c3c(sc2ncn1Cc1ccccc1)CC(NCc1ccccc1)CC3 (stereo not given) | 57 |
| COc1cccc(Cn2cnc3sc4c(c3c2=O)CCC(NCc2ccc(OC)nc2)C4)c1 (stereo not given) | 28 |
| O=c1c2c3c(sc2ncn1Cc1cccc2cccnc12)CC(NCCN1CCCC1)CC3 (stereo not given) | 29 |
| O=c1c2c3c(sc2ncn1Cc1cccc(-c2ccccc2)c1)CC(Nc1ccc(F)cc1)CC3 (stereo not given) | 52 |
| O=c1c2c3c(sc2ncn1Cc1ccc2ccccc2c1)CC(NC1CCc2ccccc21)CC3 (stereo not given) | 60 |
| COc1cccc(Cn2cnc3sc4c(c3c2=O)CCC(NCc2ccccc2)C4)c1 (stereo not given) | 64 |
| CC(=O)NCCNC1CCc2c(sc3ncn(Cc4cccc5cccnc45)c(=O)c23)C1 (stereo not given) | 28 |
| COc1cccc(CNC2CCc3c(sc4ncn(Cc5ccc6ccccc6c5)c(=O)c34)C2)c1 (stereo not given) | 51 |
| COc1cccc(Cn2cnc3sc4c(c3c2=O)CCC(NCc2cncnc2)C4)c1 (stereo not given) | 18 |
| O=c1c2c3c(sc2ncn1Cc1cccc2cccnc12)CC(NCC1CCOC1)CC3 (stereo not given) | 60 |
| COc1ccccc1CNC1CCc2c(sc3ncn(Cc4cccc5ccccc45)c(=O)c23)C1 (stereo not given) | 60 |
| Cc1noc(C)c1CNC1CCc2c(sc3ncn(Cc4cccc(-c5ccccc5)c4)c(=O)c23)C1 (stereo not given) | 60 |
| COc1ccc2ccccc2c1Cn1cnc2sc3c(c2c1=O)CCC(NCc1ccccc1F)C3 (stereo not given) | 64 |
| Cc1cccc(NC2CCc3c(sc4ncn(Cc5cccc6ccccc56)c(=O)c34)C2)c1 (stereo not given) | 41 |
| N#Cc1ccc(CNC2CCc3c(sc4ncn(Cc5cccc6ccccc56)c(=O)c34)C2)cc1 (stereo not given) | 66 |
| COc1ccc(CNC2CCc3c(sc4ncn(Cc5ccccc5OC)c(=O)c34)C2)cc1 (stereo not given) | 67 |
| O=c1c2c3c(sc2ncn1Cc1cccc(-c2ccccc2)c1)CC(NCc1cccc(F)c1)CC3 (stereo not given) | 63 |

| Structure (SMILES) | inhibition [%] |
| --- | --- |
| COc1cccc(NC2CCc3c(sc4ncn(Cc5cccc6ccccc56)c(=O)c34)C2)c1 (stereo not given) | 46 |
| COc1ccc2ccccc2c1Cn1cnc2sc3c(c2c1=O)CCC(NCc1ccc(Cl)cc1)C3 (stereo not given) | 40 |
| COc1ccc2ccccc2c1Cn1cnc2sc3c(c2c1=O)CCC(NCc1cccc(Cl)c1)C3 (stereo not given) | 50 |
| Cc1cccc(NC2CCc3c(sc4ncn(Cc5ccc6ccccc6c5)c(=O)c34)C2)c1 (stereo not given) | 31 |
| O=c1c2c3c(sc2ncn1Cc1cccc(-c2ccccc2)c1)CC(NC1CCCc2ccccc21)CC3 (stereo not given) | 22 |
| N#Cc1ccc(CNC2CCc3c(sc4ncn(Cc5cccc(-c6ccccc6)c5)c(=O)c34)C2)cc1 (stereo not given) | 75 |
| O=c1c2c3c(sc2ncn1Cc1cccc(-c2ccccc2)c1)CC(NCc1cccc(Cl)c1)CC3 (stereo not given) | 43 |
| COc1ccccc1Cn1cnc2sc3c(c2c1=O)CCC(NCC1CCCO1)C3 (stereo not given) | 27 |
| COc1ccccc1Cn1cnc2sc3c(c2c1=O)CCC(NCCc1cccnc1)C3 (stereo not given) | 38 |
| COc1cccc(Cn2cnc3sc4c(c3c2=O)CCC(NCCc2cccnc2)C4)c1 (stereo not given) | 40 |
| O=c1c2c3c(sc2ncn1Cc1ccc2ccccc2c1)CC(NCCN1CCCC1)CC3 (stereo not given) | 52 |
| COc1ccccc1CCNC1CCc2c(sc3ncn(Cc4cccc(-c5ccccc5)c4)c(=O)c23)C1 (stereo not given) | 65 |
| COc1cccc(NC2CCc3c(sc4ncn(Cc5ccc6ccccc6c5)c(=O)c34)C2)c1 (stereo not given) | 37 |
| COc1cccc(Cn2cnc3sc4c(c3c2=O)CCC(NCC2CCCO2)C4)c1 (stereo not given) | 3 |
| COc1ccc(CNC2CCc3c(sc4ncn(Cc5ccccc5)c(=O)c34)C2)cc1 (stereo not given) | 45 |
| COc1ccccc1CNC1CCc2c(sc3ncn(Cc4ccccc4)c(=O)c23)C1 (stereo not given) | 46 |
| O=c1c2c3c(sc2ncn1Cc1cccc2cccnc12)CC(NC1CCOCC1)CC3 (stereo not given) | 51 |
| O=c1c2c3c(sc2ncn1Cc1cccc2ccccc12)CC(NCCN1CCCC1)CC3 (stereo not given) | 56 |
| COc1ccc(Cn2cnc3sc4c(c3c2=O)CCC(NCc2ccccc2Cl)C4)c2ccccc12 (stereo not given) | 65 |
| O=c1c2c3c(sc2ncn1Cc1ccc2ccccc2c1)CC(NC1CCOCC1)CC3 (stereo not given) | 52 |
| COc1ccccc1NC1CCc2c(sc3ncn(Cc4c(OC)ccc5ccccc45)c(=O)c23)C1 (stereo not given) | 29 |
| CC(=O)NCCNC1CCc2c(sc3ncn(Cc4ccc5ccccc5c4)c(=O)c23)C1 (stereo not given) | 47 |
| COc1ccc2ccccc2c1Cn1cnc2sc3c(c2c1=O)CCC(Nc1cccc(C)c1)C3 (stereo not given) | 27 |

| Structure (SMILES) | inhibition [%] |
| --- | --- |
| O=c1c2c3c(sc2ncn1Cc1cccc2cccnc12)CC(NCC1CCCO1)CC3 (stereo not given) | 58 |
| COc1ccccc1Cn1cnc2sc3c(c2c1=O)CCC(NCCc1ccncc1)C3 (stereo not given) | 26 |
| O=c1c2c3c(sc2ncn1Cc1cccc2ccccc12)CC(NCc1ccccc1F)CC3 (stereo not given) | 71 |
| O=c1c2c3c(sc2ncn1Cc1cccc(-c2ccccc2)c1)CC(NCc1ccccc1Cl)CC3 (stereo not given) | 39 |
| COc1ccc(Cn2cnc3sc4c(c3c2=O)CCC(NCCNC(C)=O)C4)c2ccccc12 (stereo not given) | 58 |
| COc1cccc(Cn2cnc3sc4c(c3c2=O)CCC(NC2CCc3ccccc32)C4)c1 (stereo not given) | 64 |
| COc1ccccc1Cn1cnc2sc3c(c2c1=O)CCC(NCc1ccncc1)C3 (stereo not given) | 64 |
| COc1ccc2ccccc2c1Cn1cnc2sc(CCN)c(C)c2c1=O | 25 |
| Cc1nn(C)c(C)c1CNC1CCc2c(sc3ncn(Cc4cccc5cccnc45)c(=O)c23)C1 (stereo not given) | 74 |
| O=c1c2c3c(sc2ncn1Cc1cccc2cccnc12)CC(Nc1ccc2c(c1)OCO2)CC3 (stereo not given) | 76 |
| COc1ccc2ccccc2c1Cn1cnc2sc3c(c2c1=O)CCC(NCc1ccccc1Cl)C3 (stereo not given) | 40 |
| COc1ccccc1CCNC1CCc2c(sc3ncn(Cc4ccc5ccccc5c4)c(=O)c23)C1 (stereo not given) | 67 |
| O=c1c2c3c(sc2ncn1Cc1ccc2ccccc2c1)CC(NCCN1CCOCC1)CC3 (stereo not given) | 47 |
| COCCNC1CCc2c(sc3ncn(Cc4c(OC)ccc5ccccc45)c(=O)c23)C1 (stereo not given) | 44 |
| O=c1c2c3c(sc2ncn1Cc1ccccc1)CC(NCc1cccnc1)CC3 (stereo not given) | 42 |
| O=c1c2c3c(sc2ncn1Cc1cccc2ccccc12)CC(NC1CCOCC1)CC3 (stereo not given) | 59 |
| COc1cccc(Cn2cnc3sc4c(c3c2=O)CCC(NCc2ccncc2)C4)c1 (stereo not given) | 59 |
| O=c1c2c3c(sc2ncn1Cc1ccc2ccccc2c1)CC(NCc1ccccc1Cl)CC3 (stereo not given) | 43 |
| COc1ccccc1Cn1cnc2sc3c(c2c1=O)CCC(NCc1ccco1)C3 (stereo not given) | 43 |
| O=c1c2c3c(sc2ncn1Cc1cccc2ccccc12)CC(NCc1ccccc1Cl)CC3 (stereo not given) | 46 |
| COc1ccccc1NC1CCc2c(sc3ncn(Cc4cccc5cccnc45)c(=O)c23)C1 (stereo not given) | 69 |
